# Results taken from ChEMBL document CHEMBL4261518, “Side chain-functionalized aniline-derived ursolic acid derivatives as multidrug resistance reversers that block the nuclear factor-kappa B (NF-κB) pathway and cell proliferation” (Medchemcomm, 2017).
# The source made the active and inactive calls. No cut-off for these calls is given here.
# Legend:
# [1] = biological target: Inhibitor of NF-kappa-B kinase alpha/beta (Homo sapiens) (UniProt O14920+O15111); assay: Inhibition of TNFalpha-induced IKKalpha/beta phosphorylation in human NCI-H460 cells by Western blot analysis; format: cell-based
# In short: (§1)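 TNF-α-stimulated NCI-H460 cells treated with compound, lysed in ice-cold RIPA with protease and phosphatase inhibitors, protein measured by Bradford. Equal protein run on 12% SDS-PAGE, transferred to PVDF. Probed overnight at 4 °C for TAK1, TAB1, IKKα, p-IKKα/β or NF-κB p65, then HRP secondary (1:2000), chemiluminescence, β-actin loading control. Three separate experiments.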
# NCI-H460 [2] = assay: Cell cycle arrest in human NCI-H460 cells assessed as accumulation at G2-phase at 10 uM after 24 to 48 hrs by propidium iodide staining based flow cytometry (reference value: 3.82%); format: functional
# NCI-H460 [3] = assay: Cell cycle arrest in human NCI-H460 cells assessed as accumulation at G1-phase at 10 uM after 24 to 48 hrs by propidium iodide staining based flow cytometry (reference value: 41.83%); format: functional
# HepG2 = assay: Cytotoxicity against human HepG2 cells after 48 hrs by MTT assay; format: functional, cell-based; details: HepG2, 48 h
# In short: (§2)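 Cells grown overnight in DMEM + 10% FBS at 37 °C under 5% CO2, then given a range of compound concentrations for 48 h. MTT added for about 4 h, medium replaced by DMSO, absorbance read at 570/630 nm. IC50 reported as mean ± SD of five independent experiments.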
# [4] = Resistant factor, ratio of IC50 for human HepG2/DOX cells to IC50 for human HepG2 cells; format: functional
# NCI-H460 [5] = assay: Induction of apoptosis in human NCI-H460 cells assessed as necrotic cells at 5 uM after 24 hrs by propidium iodide/Annexin V-FITC staining based flow cytometry (reference value: 2.8%); format: functional
# NCI-H460 [6] = assay: Cell cycle arrest in human NCI-H460 cells assessed as accumulation at S-phase at 5 uM after 24 to 48 hrs by propidium iodide staining based flow cytometry (reference value: 54.36%); format: functional
# NCI-H460 [7] = assay: Inhibition of TNFalpha-induced IKKalpha protein expression in human NCI-H460 cells at 5 to 10 uM by Western blot analysis; format: functional, cell-based; in short: as §1
# NCI-H460 [8] = assay: Induction of apoptosis in human NCI-H460 cells assessed as live cells at 5 uM after 24 hrs by propidium iodide/Annexin V-FITC staining based flow cytometry (reference value: 89%); format: functional
# NCI-H460 [9] = assay: Inhibition of TNFalpha-induced NF-kB protein expression in human NCI-H460 cells by Western blot analysis; format: functional, cell-based; in short: as §1
# NCI-H460 [10] = assay: Induction of ROS generation in human NCI-H460 cells at 10 uM after 24 hrs by DCF-DA staining based flow cytometry (reference value: 12.9%); format: functional
# NCI-H460 [11] = assay: Inhibition of TNFalpha-induced TAB1 protein expression in human NCI-H460 cells by Western blot analysis; format: functional, cell-based; in short: as §1
# NCI-H460 [12] = assay: Induction of apoptosis in human NCI-H460 cells assessed as nuclear condensation after 24 hrs by Hoechst 33258 staining based fluorescence microscopic method; format: functional, cell-based
# In short: (§3)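 NCI-H460 cells (2 × 10^6) in six-well plates exposed to 5 or 10 μM for 24 h. Fixed 10 min in 4% paraformaldehyde, washed in cold PBS, stained with Hoechst 33258 for 5 min in the dark. Viewed by fluorescence microscopy at ex 350/em 460 nm; brightly stained condensed nuclei scored as apoptotic.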
# NCI-H460 [13] = assay: Induction of apoptosis in human NCI-H460 cells assessed as necrotic cells at 10 uM after 24 hrs by propidium iodide/Annexin V-FITC staining based flow cytometry (reference value: 2.8%); format: functional
# L02 = assay: Cytotoxicity against human HL7702 cells after 48 hrs by MTT assay; format: cell-based; details: L02, 48 h; in short: as §2
# NCI-H460 [14] = assay: Induction of apoptosis in human NCI-H460 cells after 24 hrs by propidium iodide/Annexin V-FITC staining based flow cytometry; format: functional, cell-based
# NCI-H460 [15] = assay: Cell cycle arrest in human NCI-H460 cells assessed as accumulation at S-phase at 10 uM after 24 to 48 hrs by propidium iodide staining based flow cytometry (reference value: 54.36%); format: functional
# NCI-H460 [16] = assay: Inhibition of TNFalpha-induced TAK1 protein expression in human NCI-H460 cells by Western blot analysis; format: functional, cell-based; in short: as §1
# NCI-H460 [17] = assay: Induction of apoptosis in human NCI-H460 cells assessed as early apoptotic cells at 5 uM after 24 hrs by propidium iodide/Annexin V-FITC staining based flow cytometry (reference value: 2.79%); format: functional
# [18] = biological target: Transcription factor p65 (Homo sapiens) (UniProt Q04206); assay: Inhibition of TNFalpha-induced NF-kB p65 activation human NCI-H460 cells assessed as reduction in DNA binding ability at 5 to 10 uM by ELISA relative to control; format: cell-based
# Chain of Transcription factor p65 (Homo sapiens) (Q04206 whole entry): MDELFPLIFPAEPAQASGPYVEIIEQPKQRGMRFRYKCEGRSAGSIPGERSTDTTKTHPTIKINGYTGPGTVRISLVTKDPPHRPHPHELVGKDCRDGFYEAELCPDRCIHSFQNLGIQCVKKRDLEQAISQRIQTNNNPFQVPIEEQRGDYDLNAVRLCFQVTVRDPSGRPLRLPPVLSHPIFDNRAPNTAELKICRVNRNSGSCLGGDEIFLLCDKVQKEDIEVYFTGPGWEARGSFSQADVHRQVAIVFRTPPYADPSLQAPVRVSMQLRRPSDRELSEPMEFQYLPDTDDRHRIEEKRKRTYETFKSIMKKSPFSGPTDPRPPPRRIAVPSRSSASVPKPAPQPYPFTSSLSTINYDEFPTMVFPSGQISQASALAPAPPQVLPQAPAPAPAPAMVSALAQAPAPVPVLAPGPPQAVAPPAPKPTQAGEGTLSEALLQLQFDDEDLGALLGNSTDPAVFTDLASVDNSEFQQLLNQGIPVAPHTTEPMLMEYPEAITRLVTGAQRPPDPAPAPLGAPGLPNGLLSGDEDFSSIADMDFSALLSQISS
# NCI-H460 [19] = assay: Induction of apoptosis in human NCI-H460 cells assessed as early apoptotic cells at 10 uM after 24 hrs by propidium iodide/Annexin V-FITC staining based flow cytometry (reference value: 2.79%); format: functional
# NCI-H460 [20] = assay: Cytotoxicity against human NCI-H460 cells harboring pNF-kB-Luc assessed as reduction in cell viability after 7 hrs by MTT assay relative to control; design: concentration or dose not given beside the values; details: nci-h460, 7 h
# NCI-H460 [21] = assay: Induction of apoptosis in human NCI-H460 cells assessed as late apoptotic cells at 10 uM after 24 hrs by propidium iodide/Annexin V-FITC staining based flow cytometry (reference value: 5.4%); format: functional
# NCI-H460 [22] = assay: Cytotoxicity against human NCI-H460 cells after 48 hrs by MTT assay; format: functional, cell-based; details: NCI-H460, 48 h; in short: as §2
# NCI-H460 [23] = assay: Induction of ROS generation in human NCI-H460 cells at 5 uM after 24 hrs by DCF-DA staining based flow cytometry (reference value: 12.9%); format: functional
# [24] = Inhibition of TNFalpha-induced NF-kB (unknown origin) activation expressed in human NCI-H460 cells after 7 hrs by luciferase reporter gene assay; format: cell-based; details: NCI-H460, 7 h
# In short: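 NCI-H460 cells transiently co-transfected with pNF-κB-Luc reporter and pSV-β-galactosidase internal control by lipofectamine. Medium changed after 6 h, then 6 h further culture. TNF-α (15 ng ml–1) plus compound given together for 7 h. Luciferase ratio to TNF-α-only cells, corrected for non-TNF background and viability. IC50 from sigmoidal variable-slope fit.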
# MGC-803 = assay: Cytotoxicity against human MGC803 cells after 48 hrs by MTT assay; format: functional, cell-based; details: MGC-803, 48 h; in short: as §2
# T-24 = assay: Cytotoxicity against human T24 cells after 48 hrs by MTT assay; format: functional, cell-based; details: T-24, 48 h; in short: as §2
# NCI-H460 [25] = assay: Induction of apoptosis in human NCI-H460 cells assessed as chromatin condensation after 24 hrs by Hoechst 33258 staining based fluorescence microscopic method; format: functional, cell-based; in short: as §3
# NCI-H460 [26] = assay: Induction of apoptosis in human NCI-H460 cells assessed as live cells at 10 uM after 24 hrs by propidium iodide/Annexin V-FITC staining based flow cytometry (reference value: 89%); format: functional
# [27] = Cytotoxicity against human NCI-H460/DOX cells after 48 hrs by MTT assay; format: functional, cell-based; details: NCI-H460, 48 h; in short: as §2
# NCI-H460 [28] = assay: Cell cycle arrest in human NCI-H460 cells assessed as accumulation at G1-phase at 5 uM after 24 to 48 hrs by propidium iodide staining based flow cytometry (reference value: 41.83%); format: functional
# NCI-H460 [29] = assay: Induction of apoptosis in human NCI-H460 cells assessed as late apoptotic cells at 5 uM after 24 hrs by propidium iodide/Annexin V-FITC staining based flow cytometry (reference value: 5.4%); format: functional
# NCI-H460 [30] = assay: Cell cycle arrest in human NCI-H460 cells assessed as accumulation at G2-phase at 5 uM after 24 to 48 hrs by propidium iodide staining based flow cytometry (reference value: 3.82%); format: functional
# NCI-H460 [31] = assay: Induction of ROS generation in human NCI-H460 cells at 10 uM after 24 hrs by DCF-DA staining based flow cytometry relative to control; format: functional
# A549 = assay: Cytotoxicity against human A549 cells after 48 hrs by MTT assay; format: functional, cell-based; details: A549, 48 h; in short: as §2
# [32] = Resistant factor, ratio of IC50 for human NCI-H460/DOX cells to IC50 for human NCI-H460 cells; format: functional
# [33] = Cytotoxicity against human SPCA2 cells after 48 hrs by MTT assay; format: functional, cell-based; details: SPCA2, 48 h; in short: as §2
# [34] = Cytotoxicity against human HepG2/DOX cells after 48 hrs by MTT assay; format: functional, cell-based; in short: as §2
smiles,measurement,setting,value
CC(=O)O[C@H]1CC[C@]2(C)[C@H]3CC=C4[C@@H]5[C@@H](C)[C@H](C)CC[C@]5(C(=O)NCCN(C)C)CC[C@@]4(C)[C@]3(C)CC[C@H]2C1(C)C,inhibition,[1],Dose-dependent effect
same,Activity,NCI-H460 [2],4.23%
same,Activity,NCI-H460 [3],53.82%
same,IC50,HepG2,8.14 µM
same,Ratio IC50,[4],1.33
same,Activity,NCI-H460 [5],3.85%
same,Activity,NCI-H460 [6],46.27%
same,inhibition,NCI-H460 [7],Active
same,Activity,NCI-H460 [8],79.9%
same,inhibition,NCI-H460 [9],Dose-dependent effect
same,Activity,NCI-H460 [10],40.8%
same,inhibition,NCI-H460 [11],Dose-dependent effect
same,Activity,NCI-H460 [12],Dose-dependent effect
same,Activity,NCI-H460 [13],5.8%
same,IC50,L02,> 50 µM
same,Activity,NCI-H460 [14],Dose-dependent effect
same,Activity,NCI-H460 [15],41.95%
same,inhibition,NCI-H460 [16],Dose-dependent effect
same,Activity,NCI-H460 [17],12.3%
same,fold change (FC),[18],2.3
same,Activity,NCI-H460 [19],47.1%
same,Activity,NCI-H460 [20],< 5%
same,Activity,NCI-H460 [21],5.16%
same,IC50,NCI-H460 [22],3.08 µM
same,Activity,NCI-H460 [23],14.9%
same,IC50,[24],0.36 µM
same,IC50,MGC-803,7.96 µM
same,IC50,T-24,5.51 µM
same,Activity,NCI-H460 [25],Dose-dependent effect
same,Activity,NCI-H460 [26],41.9%
same,IC50,[27],5.2 µM
same,Activity,NCI-H460 [28],49.26%
same,Activity,NCI-H460 [29],3.9%
same,Activity,NCI-H460 [30],4.46%
same,fold change (FC),NCI-H460 [31],>3
same,IC50,A549,4.32 µM
same,Ratio IC50,[32],1.68
same,IC50,[33],5.38 µM
same,IC50,[34],10.8 µM
